Most compounds without a hit are left out; they make up all but 2.2% or so of the library.
DAGLB inhibitor: blocks human DAGLB lipase activity; AID 504411; 340,000 compounds, 0.059% hits; inhibition, % at 5.17 µM; HEK293T DAGLB membrane lysate, EnzChek fluorogenic substrate; Q8NCG7; in the data active means inhibition above about 34%;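 further: 0% = enzyme with vehicle and 100% = wells lacking enzyme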
Target sequence (Q8NCG7 whole entry, looked up): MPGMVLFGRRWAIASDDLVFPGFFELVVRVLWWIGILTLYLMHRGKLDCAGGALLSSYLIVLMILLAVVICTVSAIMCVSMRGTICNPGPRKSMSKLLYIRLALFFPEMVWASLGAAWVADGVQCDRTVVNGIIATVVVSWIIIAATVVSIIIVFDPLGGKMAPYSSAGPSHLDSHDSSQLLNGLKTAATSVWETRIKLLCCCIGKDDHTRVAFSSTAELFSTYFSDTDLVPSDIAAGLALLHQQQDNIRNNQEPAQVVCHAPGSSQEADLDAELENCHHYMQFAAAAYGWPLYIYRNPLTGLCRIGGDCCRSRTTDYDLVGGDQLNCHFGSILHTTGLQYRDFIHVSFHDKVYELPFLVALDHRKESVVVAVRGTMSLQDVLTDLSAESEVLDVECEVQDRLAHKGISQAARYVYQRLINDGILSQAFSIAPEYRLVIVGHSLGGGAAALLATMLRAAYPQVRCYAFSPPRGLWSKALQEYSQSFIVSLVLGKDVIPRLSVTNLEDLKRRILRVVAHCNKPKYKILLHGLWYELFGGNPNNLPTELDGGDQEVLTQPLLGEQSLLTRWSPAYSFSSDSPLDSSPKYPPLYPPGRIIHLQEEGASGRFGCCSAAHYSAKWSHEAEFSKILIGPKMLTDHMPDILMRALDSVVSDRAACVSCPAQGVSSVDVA
HCV NS3 hel inh: blocks Hepatitis C virus NS3 helicase unwinding. NS3 helicase DNA unwinding, Cy5 molecular beacon fluorescence. inhibition, % at 10.9 µM. 290,000 compounds, 0.56% hits;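 active means inhibition above the mean of all tested compounds plus 3 SD, set per campaign, cut at about 35% in these data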;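 further: 0% = DMSO wells and 100% = thioflavine S control wells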
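assay system = NS3 helicase fragment of HCV | buffer or medium = MOPS pH 6.5, MgCl2, DTT, Tween20, BSA | timing = 60 min unwinding reaction at 25 °C after ATP addition | signal = Cy5 beacon fluorescence read at start and 1 h | read-out basis = % inhibition of unwinding | control set = low DMSO, high thioflavine S at 110 µM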
GPR7 antagonist: human neuropeptides B/W receptor 1 antagonism | AID 1861 | 290,000 compounds, 1.1% hits | GPR7-expressing cells, fluorescence antagonist assay | P48145 | inhibition, % at 4.4 µM; in the data active means inhibition above about 16%, passing the limit was not always enough;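 further: cells stimulated with the agonist NPW; 0% = agonist with vehicle and 100% = vehicle without agonist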
core dimer inh: HCV core protein dimerization inhibition. TR-FRET GST/Flag-core106 dimerization, 1536-well. inhibition, % at 5 µM. 300,000 compounds, 0.33% hits. AID 1899;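 active means inhibition above the mean of all tested compounds plus 3 SD, set per screening campaign, cut at about 45% in these data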
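Assay system: tagged HCV core106 pair (GST and Flag); medium: KF-containing HEPES buffer, pH 7.45, DTT, CHAPS, BSA; also added: Eu donor and XL665 acceptor anti-tag antibodies; dosing: 5 µM single dose; timing: compound-protein-antibody incubation 4 h at 22.5 °C; signal: TR-FRET 671 and 617 nm emission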
FID counter: fluorescent intercalator displacement, NS3 helicase counter-screen; inhibition, % at 7.9 µM; DNA fluorescent intercalator displacement, fluorescence; AID 1845; 290,000 compounds, 0.17% hits; in the data active means inhibition above about 37%;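 further: 0% = vehicle and 100% = reference compound; higher means more ethidium bromide displaced from hairpin DNA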
GRK2 inh: inhibitors of human GRK2 displacing RNA aptamer. P25098. 330,000 compounds, 0.59% hits. bead flow cytometry, FAM-aptamer displacement from GRK2. inhibition of aptamer binding, % at 10 µM;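 active means inhibition of aptamer binding above 40%, roughly 3 SD of noise, on plates passing a quality check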;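 further: median bead fluorescence of bound FAM aptamer so fluorescent compounds give negative values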
The depositor's hits bear a star; . = no result shown.

SMILES	DAGLB inhibitor	HCV NS3 hel inh	GPR7 antagonist	core dimer inh	FID counter	GRK2 inh
C=CCn1c(SCC(=O)NC2CCCC2)nc2scc(-c3ccco3)c2c1=O	9	25	-9	55*	-17	1
Cc1nc2ccc(NC(=O)Cc3c(F)cccc3Cl)cc2s1	-2	0	-7	-2	-11	0
COc1cc(/C=C2\C(=N)N3N=C(S(=O)(=O)CC(C)C)SC3=NC2=O)ccc1OC(=O)c1ccco1	.	-1	6	8	-5	5
COc1ccc(-c2sc(Nc3ccc(F)c(F)c3F)nc2CCC(=O)NN)cc1	3	-1	0	-14	-6	0
Oc1ccccc1CNc1ccc(Br)cn1	1	2	69*	-2	1	3
CN=C1NC(C)(C)C2CCC(C)(CC2)S1	-4	.	.	.	.	.
COc1cccc(OC)c1-c1nn2c(-c3cc(-c4ccccc4)n[nH]3)nnc2s1	2	-2	-4	54*	3	24
O=C(NNC(=O)c1ccccc1F)c1cccc(-n2cccc2)c1	-1	.	.	53*	.	36
Cc1cc(C)n(-c2cc(N3CCN(S(=O)(=O)c4ccc5ccccc5c4)CC3)ccc2[N+](=O)[O-])n1	-5	-9	-5	54*	-21	4
CC(C)OC(=O)N(C)C[C@@H]1OCc2cnnn2CCCC(=O)N([C@H](C)CO)C[C@@H]1C	-2	.	.	.	.	.
Cc1cc(OCCCCCNCCO)cc(C)c1Cl	3	-28	19*	-1	22	0
Cc1cc(N/N=C/c2ccc(O)cc2)nc(NS(=O)(=O)c2ccccc2)n1	1	14	-11	-8	-18	74*
CC(=O)Nc1ccccc1OCC(=O)c1cc(C)n(Cc2cccs2)c1C	-9	-1	25*	5	-28	0
Cc1ccccc1CSCC(=O)NC(=O)NCc1ccco1	1	17	-7	58*	-8	2
O=C1CC(N2CCN(c3nc4ccccc4s3)CC2)C(=O)N1Cc1cccs1 (stereo unspecified)	-4	6	20*	10	-8	2
Cc1ccc(C)c(S(=O)(=O)N2CCCOC2CNC(=O)C(=O)NC2CCCC2)c1 (stereo unspecified)	0	-1	-17	3	-35	0
O=C(O)CCC(=O)Nc1nnc(C(F)(F)F)s1	-1	-6	-10	-2	6	4
Cc1cccc(Oc2coc3cc(O)ccc3c2=O)c1	-1	19	27	-2	-4	0
Cc1ccc(S(=O)(=O)N2C[C@H]3C(=O)C[C@@H](c4cccc(Cl)c4)N(S(=O)(=O)c4ccc(C)cc4)[C@H]3C[C@H]2c2cccc(Cl)c2)cc1	-18	.	.	.	.	.
CCCC1=C(C(=O)OCC)C(c2cccnc2)n2nc(C)nc2N1 (stereo unspecified)	-3	-2	-12	-5	-10	4
O=C(CSc1n[nH]c(-c2ccccc2)n1)c1ccc(O)c(O)c1	21	-1	21*	-5	10	0
C=C(C)C(=O)Nc1cccc(C2=NOC3(C2)C[C@@H](C(N)=O)N(C(=O)/C(C)=C/C)C3)c1 (stereo partly specified)	1	.	.	-114	.	94*
Nc1c(C(=O)NCc2ccc3c(c2)OCO3)nnn1CC(=O)Nc1ccc(Br)cc1	3	4	2	-3	-7	0
CC(=O)c1ccc(OCC(=O)OCC(=O)NCc2ccco2)cc1	2	.	.	.	.	0
CCOc1ccccc1NCc1cc(=O)oc2cc(C)c(O)cc12	0	9	30	.	3	1
SMILES	DAGLB inhibitor	HCV NS3 hel inh	GPR7 antagonist	core dimer inh	FID counter	GRK2 inh
CCN1CCN(C(=S)Nc2ccc3nc(N4CCN(CC)CC4)cc(C)c3c2)CC1	0	7	0	1	46*	0
Cc1ccc(-n2cc(C(=O)c3ccc(F)cc3)nn2)cc1Cl	-4	-5	5	70*	-1	0
Cc1ccc2oc(=O)n(Cc3ccccc3)c2c1	-11	-3	-14	0	-4	0
C#CCOCCOCCOCCNc1nc(N2CCN(C(=O)C([C@@H](C)CC)n3cc(C(N)CC(C)C)nn3)CC2)nc(N2CCN(C(=O)[C@H](CCC(=O)O)n3cc(C(N)CC(C)C)nn3)CC2)n1 (stereo partly specified)	1	-27	-20	3	15	.
COC(=O)C1CCN(S(=O)(=O)c2cc3c4c(c2)CCN4C(=O)CC3)CC1	-1	.	.	.	.	.
O=C(CN1CCN(c2nc(-c3ccc(Cl)cc3)cs2)CC1)NCc1ccco1	1	-6	-14	3	-12	0
O=C(NCCCN1CCCC1=O)C1CCN(S(=O)(=O)c2ccc(Cl)cc2)CC1	-2	.	.	.	.	2
COC(=O)[C@@]12CCCN1[C@H](c1ccc(-c3ccccc3)c(OC)c1)[C@H]1C(=O)N(C)C(=O)[C@H]12	-3	.	.	.	.	4
Cc1cccc(-c2ncc(CN3CCN(CCC(C)C)C(CCO)C3)cn2)c1 (stereo unspecified)	0	4	19*	0	25	0
COc1ccc(Cc2nnc(NC(=O)Cc3cccs3)s2)cc1OC	2	4	-12	74*	-13	8
COc1cc(NC(=O)c2ccccc2)c(OC)cc1NC(=O)Cc1cccs1	.	11	-8	67*	-16	3
Cc1ccc(NC(=S)NCCN(C2CCCCC2)C2CCCC2)cc1	-2	-27	31*	-2	33	3
O=C(Nc1cnn(Cc2ccc(F)cc2)c1)c1cnccn1	2	6	17*	-1	1	2
CCOC(=O)c1cc(-c2ccncc2)nc2c1c(C)nn2C	-2	-4	-2	-7	-12	4
COc1ccc(N2CCCC2=O)cc1S(=O)(=O)N1CCOCC1	1	.	.	.	.	.
COc1cccc(-c2ncc3ccccc3c2COC(=O)CCCC(=O)O)c1	0	.	.	.	.	2
